This is a sample that favours compounds with a hit; in the whole collection about 2.3% have one here.
PPC-1+TRAIL kill: compounds killing PPC-1 cancer cells with TRAIL present (potentiator screen, no TRAIL-free arm) | PPC-1 cells + TRAIL, ATPLite viability luminescence | cell killing (% activity), % at 4 µM or 5 µM | 220,000 compounds, 0.41% hits | AID 1443;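 active = cell killing above 50% in the first pass at 4 µM, then a duplicate retest at 5 µM averaging 50% or more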;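 note: plate controls were cells with TRAIL plus DMSO for no effect and medium-only wells lacking cells for full effect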
STAT3 activator: STAT3 signaling activation | U3A cells, IL-6 STAT3-luciferase reporter, luminescence; 100% = signal with IL-6 EC80 alone | activation (% of control), % at 5.6 µM | 190,000 compounds, 0.91% hits | AID 871;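 active = activation above the screen-wide mean of compound activation plus 3 SD, cut at about 130% in these data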;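 note: 0% = background luminescence of wells with medium and substrate only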
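System – human U3A cells carrying STAT3-luciferase construct · Probe or stimulus – Interleukin-6, 33 ng/mL · Schedule – compound 1 h, then IL-6 6 h at 37 °C · Signal – luminescence from STAT3-driven luciferase reporter · Evaluation – percent of IL-6-only median luminescence · Benchmarks – IL-6-only high control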
HSP90 inh: HSP90 refolding inhibition in rabbit reticulocyte lysate; inhibition, % at 5.6 µM; 290,000 compounds, 0.91% hits; luciferase refolding luminescence, 3 h;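 active = inhibition above the screen-wide mean plus 3 SD, computed separately per campaign, cut at about 16% in these data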;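 note: 0% = DMSO wells and 100% = 60 µM geldanamycin wells; inhibitors lower the luminescence because luciferase stays unfolded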
STAT1 blocker: STAT1 signaling inhibition | NIH 3T3 STAT1-luciferase reporter, IFN-gamma, luminescence | inhibition, % at 5.5 µM | 200,000 compounds, 0.35% hits | AID 920;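 active = inhibition above a set limit, the mean inhibition across all tested compounds plus 3 SD, cut at about 34% in these data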;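 note: 0% = IFN-gamma with DMSO and 100% = IFN-gamma with 300 µM nifuroxazide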
TRAIL sens C8: sensitizes caspase-8 expressing cells to TRAIL; NB7+C8 cells + TRAIL, ATPlite viability luminescence; inhibition (viability loss, TRAIL sensitization), % at 10 µM; 360,000 compounds, 1% hits;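 active = compounds causing at least 50% loss of cell viability in the single-dose screen, relative to plate controls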
STAT3 inh: inhibitors of IL-6 induced STAT3 signaling. U3A cells, IL-6 STAT3-luciferase reporter, luminescence; host cell line lacks STAT1. inhibition, % at 5.5 µM. 190,000 compounds, 0.89% hits;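 active = inhibition above the mean inhibition across all screened compounds plus 3 SD, cut at about 44% in these data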;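 note: 0% = DMSO only wells and 100% = 100 µM nifuroxazide control wells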
HSP90 confirm: confirmation of HSP90 inhibitors | 2,300 compounds, 64% hits | shares compounds with HSP90 inh | inhibition, % at 5.9 µM | rabbit reticulocyte lysate, luciferase refolding luminescence, 3 h; in the data active = inhibition above about 18%;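 note: 0% = vehicle wells and 100% = reference inhibitor wells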
FLuc counter: firefly luciferase inhibition, HSP90 counter-screen | shares compounds with HSP90 inh | purified native firefly luciferase, luminescence | inhibition, % at 5.9 µM | 2,300 compounds, 48% hits | AID 1847;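 active = inhibition above the mean inhibition of all tested sample wells plus 3 SD, cut at about 10% in these data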;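 note: 0% = DMSO with luciferase and 100% = wells lacking luciferase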
Target sequence (P08659 whole entry, looked up): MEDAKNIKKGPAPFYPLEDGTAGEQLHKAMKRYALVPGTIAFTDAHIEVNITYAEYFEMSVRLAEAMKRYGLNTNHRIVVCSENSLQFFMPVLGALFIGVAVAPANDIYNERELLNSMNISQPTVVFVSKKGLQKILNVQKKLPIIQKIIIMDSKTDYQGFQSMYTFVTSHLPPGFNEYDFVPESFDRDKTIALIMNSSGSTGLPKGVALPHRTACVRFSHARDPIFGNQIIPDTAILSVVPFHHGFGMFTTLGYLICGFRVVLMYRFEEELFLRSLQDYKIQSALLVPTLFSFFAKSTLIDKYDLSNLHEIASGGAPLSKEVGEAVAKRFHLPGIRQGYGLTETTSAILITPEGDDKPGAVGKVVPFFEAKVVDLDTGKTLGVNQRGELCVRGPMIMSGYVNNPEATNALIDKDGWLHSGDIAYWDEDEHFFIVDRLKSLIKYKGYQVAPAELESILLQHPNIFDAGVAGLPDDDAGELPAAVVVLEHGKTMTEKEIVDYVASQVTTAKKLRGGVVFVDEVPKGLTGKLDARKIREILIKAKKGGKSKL
* = called active by the depositor.

Results for CCOc1ccc(S(=O)(=O)N2CCCCC2)cc1NC(=O)CCNC(=O)c1ccco1 ?
TRAIL sens C8: -4.7

What do the screens show for `Cc1ccc(Cl)cc1Nc1nc(-c2sc(NC(=O)c3ccco3)nc2C)cs1`?
PPC-1+TRAIL kill: 7.9; STAT3 activator: 96.7; HSP90 inh: 10.0; STAT1 blocker: -9.2; TRAIL sens C8: 29.7; STAT3 inh: 10.6

Results for O=C(NCCc1ccc(Cl)cc1)C1CCCN(S(=O)(=O)c2cnc[nH]2)C1 (centres undefined) ?
PPC-1+TRAIL kill: 9.2; STAT3 activator: 111.1; HSP90 inh: 0.9; STAT1 blocker: 0.8; TRAIL sens C8: -9.6; STAT3 inh: -4.2

Results for COc1cc(/C=N/Nc2ccc(C(=O)O)cc2)ccc1O ?
PPC-1+TRAIL kill: 17.6; STAT3 activator: 90.1; HSP90 inh: 38.3*; STAT1 blocker: 27.1; TRAIL sens C8: 1.1; STAT3 inh: 17.5; HSP90 confirm: 62.6*; FLuc counter: 53.6*

How did Nc1nonc1-c1nc2ccccc2n1CC(=O)Nc1ccccc1 do in these assays?
PPC-1+TRAIL kill: -2.3; HSP90 inh: 4.3; TRAIL sens C8: 26.5

What do the screens show for `O=C1Nc2ccc(Br)cc2C1Cc1ccccc1F` (centres undefined)?
HSP90 inh: -1.6; TRAIL sens C8: -17.4

What do the screens show for `C/C(=N\OCc1nc2ccccc2c(=O)n1/N=C/c1cc(C)cc([N+](=O)[O-])c1O)c1ccccc1`?
PPC-1+TRAIL kill: 19.4; HSP90 inh: 0.7; TRAIL sens C8: 9.0

What do the screens show for `O=C(O)c1ccc(N/N=C/c2ccc3nccnc3c2)cc1`?
PPC-1+TRAIL kill: 23.4; HSP90 inh: 91.5*; TRAIL sens C8: 27.2; HSP90 confirm: 92.2*; FLuc counter: 85.1*

Results for Nc1ccc2oc(-c3cccc(Br)c3)nc2c1 ?
PPC-1+TRAIL kill: 20.0; STAT3 activator: 91.7; HSP90 inh: -2.7; STAT1 blocker: -47.0; TRAIL sens C8: 19.7; STAT3 inh: 16.1

Results for Cc1cccc(Nc2nnc(SCC(=O)c3c(N)n(C4CC4)c(=O)[nH]c3=O)s2)c1 ?
TRAIL sens C8: 48.6

Results for O=C(Nc1ccc(S(=O)(=O)N2CCCCC2)cc1)c1ccncc1 ?
PPC-1+TRAIL kill: 2.7; STAT3 activator: 80.4; HSP90 inh: 2.8; STAT1 blocker: 10.6; TRAIL sens C8: 3.8; STAT3 inh: 25.2

What do the screens show for `Cc1ccc(CC(=O)N/N=C/c2ccc3c(c2)OCO3)cc1`?
PPC-1+TRAIL kill: 19.6; STAT3 activator: 102.5; HSP90 inh: 20.4*; STAT1 blocker: -19.9; TRAIL sens C8: -1.3; STAT3 inh: 1.8; HSP90 confirm: -4.7; FLuc counter: -13.9

Results for CCOC(=O)C1=C(C)N(CCCC(=O)O)C(=O)NC1c1ccc(Cl)cc1Cl (centres undefined) ?
HSP90 inh: -0.8; TRAIL sens C8: -0.2

What do the screens show for `Cc1onc(-c2cccc(Cl)c2Cl)c1C(=O)O/N=C(\N)c1ccc([N+](=O)[O-])o1`?
PPC-1+TRAIL kill: 10.3; HSP90 inh: 33.5*; TRAIL sens C8: 4.1; HSP90 confirm: -4.1; FLuc counter: -7.2

What do the screens show for `CCC(=O)c1ccc(OCC(=O)Nc2ccc(N3CCOCC3)cc2N2CCOCC2)cc1`?
HSP90 inh: 28.0*; TRAIL sens C8: -2.1; HSP90 confirm: -5.2; FLuc counter: -10.2

How did O=C1CC(N2CCN(c3ccccc3F)CC2)C(=O)N1c1ccc2c(c1)OCCO2 (centres undefined) do in these assays?
PPC-1+TRAIL kill: -21.4; STAT3 activator: 106.1; HSP90 inh: -1.5; STAT1 blocker: -4.4; TRAIL sens C8: -4.6; STAT3 inh: -0.6

Results for CN(C)c1cccc2c(/C=N/O)ccc(N(C)C)c12 ?
PPC-1+TRAIL kill: 1.0; STAT3 activator: 101.4; HSP90 inh: 52.0*; STAT1 blocker: 11.7; TRAIL sens C8: -7.3; STAT3 inh: -0.4; HSP90 confirm: -3.0; FLuc counter: -6.4

What do the screens show for `CNC(=O)COC(=O)c1cc(F)c(F)cc1Cl`?
PPC-1+TRAIL kill: 11.7; STAT3 activator: 104.2; HSP90 inh: 0.9; STAT1 blocker: 5.7; TRAIL sens C8: 0.4; STAT3 inh: 1.5

How did CS(=O)(=O)c1ccc2nc(NC(=O)Nc3ccccc3F)sc2c1 do in these assays?
HSP90 inh: 17.7*; TRAIL sens C8: 12.9; HSP90 confirm: 18.4*; FLuc counter: -2.0

How did Cc1ccc(C(=O)Nc2ccc3c(c2)OCCO3)cc1 do in these assays?
HSP90 inh: 57.8*; TRAIL sens C8: 83.5*; HSP90 confirm: 74.5*; FLuc counter: 62.7*

What do the screens show for `CCN(C(=O)CN1CCc2ccccc21)c1c(N)n(Cc2ccccc2)c(=O)[nH]c1=O`?
PPC-1+TRAIL kill: 1.8; STAT3 activator: 120.8; HSP90 inh: 4.0; STAT1 blocker: -8.6; TRAIL sens C8: -4.3; STAT3 inh: -23.5

Results for COc1cccc2cc(-c3nc4ccccc4o3)c(=O)oc12 ?
PPC-1+TRAIL kill: 3.3; STAT3 activator: 105.6; HSP90 inh: 18.6*; STAT1 blocker: -22.5; TRAIL sens C8: 4.4; STAT3 inh: -4.2; HSP90 confirm: 18.1*; FLuc counter: 1.5

Results for COc1ccc(CNC[C@@H](CCCCN(C)Cc2ccc(OC)cc2)N2C[C@H](c3ccccc3)N(CCc3ccc(Cl)c(Cl)c3)C(=O)C2=O)cc1 ?
PPC-1+TRAIL kill: 7.2; HSP90 inh: 17.5*; STAT1 blocker: 6.7; TRAIL sens C8: 89.0*; HSP90 confirm: 19.8*; FLuc counter: -5.1

What do the screens show for `Cn1nc(-c2ccc(C(=O)NCC3CCCO3)cc2)c2ccccc2c1=O` (centres undefined)?
PPC-1+TRAIL kill: 11.3; STAT3 activator: 82.9; HSP90 inh: 1.3; STAT1 blocker: 2.5; TRAIL sens C8: 2.7; STAT3 inh: 23.3

How did CCOC(=O)Cn1nc(C)n(-c2ccc(C(C)(C)C)cc2)c1=O do in these assays?
PPC-1+TRAIL kill: -8.3; STAT3 activator: 97.5; HSP90 inh: 17.0*; STAT1 blocker: 5.5; TRAIL sens C8: -3.4; STAT3 inh: 13.0; HSP90 confirm: 3.4; FLuc counter: -3.8

What do the screens show for `O=C1CC(c2ccccc2)CC(O)=C1C=NCC1CCCO1` (centres undefined)?
PPC-1+TRAIL kill: 8.9; STAT3 activator: 102.3; HSP90 inh: -1.8; STAT1 blocker: -1.7; TRAIL sens C8: 7.6; STAT3 inh: 3.0

How did O=C(O)CCNC(=O)/C(=C/c1ccco1)NC(=O)c1ccco1 do in these assays?
HSP90 inh: 30.0*; TRAIL sens C8: -4.5; HSP90 confirm: 1.7; FLuc counter: -2.3

How did C=CCNC(=O)COc1ccccc1C#N do in these assays?
PPC-1+TRAIL kill: 6.4; STAT3 activator: 96.9; HSP90 inh: 7.3; STAT1 blocker: -19.6; TRAIL sens C8: 2.3; STAT3 inh: 6.1

What do the screens show for `COc1cccc(Cn2cccc(NC(=O)NCc3ccccc3)c2=O)c1`?
HSP90 inh: 17.9*; TRAIL sens C8: 2.4; HSP90 confirm: 2.4; FLuc counter: -6.1
